What was measured:
NCI-H23 = test: Growth inhibition of human NCI-H23 cells at 10 uM incubated for 48 hrs by sulforhodamine B assay relative to control; type: functional; settings: NCI-H23, 48 h, read-out: GI
Summary of the method: (§1)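 Single-dose screen at 10 μM final: cells in RPMI 1640, 5% FBS, 2 mM L-glutamine, plated 5,000–40,000/well, preincubated 24 h at 37°C, 5% CO2; drug 48 h; adherent cells fixed with 10% TCA, suspension cells with 16% TCA; SRB stain, absorbance 515 nm; percentage growth versus untreated control, with time-zero plates.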

OVCAR-8 = test: Growth inhibition of human OVCAR8 cells at 10 uM incubated for 48 hrs by sulforhodamine B assay relative to control; type: functional; settings: OVCAR-8, 48 h, read-out: GI; summary of the method: as §1
NCI-H226 = test: Growth inhibition of human NCI-H226 cells at 10 uM incubated for 48 hrs by sulforhodamine B assay relative to control; type: functional; settings: NCI-H226, 48 h, read-out: GI; summary of the method: as §1
OVCAR-3 = test: Growth inhibition of human OVCAR3 cells at 10 uM incubated for 48 hrs by sulforhodamine B assay relative to control; type: functional; settings: OVCAR-3, 48 h, read-out: GI; summary of the method: as §1
EKVX = test: Growth inhibition of human EKVX cells at 10 uM incubated for 48 hrs by sulforhodamine B assay relative to control; type: functional; settings: read-out: GI; summary of the method: as §1
U-251 = test: Growth inhibition of human U251 cells at 10 uM incubated for 48 hrs by sulforhodamine B assay relative to control; type: functional; settings: U-251, 48 h, read-out: GI
Summary of the method: (§2)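 NCI single-dose screen: cells grown in RPMI 1640 with 5% FBS and 2 mM L-glutamine, plated at 5,000–40,000 cells/well and preincubated 24 h at 37 °C, 5% CO2. Compounds taken from DMSO stock and tested at final 10 µM for 48 h. Cells fixed with TCA, stained with 0.4% SRB, absorbance read at 515 nm. Percentage growth calculated against untreated controls; controls held DMSO at the same dilution.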

BT-549 = test: Growth inhibition of human BT549 cells at 10 uM incubated for 48 hrs by sulforhodamine B assay relative to control; type: functional; settings: BT-549, 48 h, read-out: GI; summary of the method: as §1
T47D = test: Growth inhibition of human T47D cells at 10 uM incubated for 48 hrs by sulforhodamine B assay relative to control; type: functional; settings: read-out: GI; summary of the method: as §2
ACHN = test: Growth inhibition of human ACHN cells at 10 uM incubated for 48 hrs by sulforhodamine B assay relative to control; type: functional; settings: read-out: GI; summary of the method: as §1
HL-60(TB) = test: Growth inhibition of human HL-60(TB) cells incubated for 24 hrs by MTT assay; type: functional, cell-based; settings: HL-60, 24 h
Summary of the method: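 Cells at 1.2-1.8×10^4 cells/ml in DMEM with 10% FBS, 10 µg/ml insulin and 1% penicillin/streptomycin, plated overnight at 37°C. Serial 10-fold dilutions added to 0.01–100 µM final, medium as negative control, 24 h. MTT (5 mg/ml) added for 4 h, formazan dissolved in acid-isopropanol, A490 read. Eight separate experiments; percent viable cells used to derive IC50.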

MDA-MB-468 = test: Growth inhibition of human MDA-MB-468 cells at 10 uM incubated for 48 hrs by sulforhodamine B assay relative to control; type: functional; settings: MDA-MB-468, 48 h, read-out: GI; summary of the method: as §1
A549 = test: Growth inhibition of human A549/ATCC cells at 10 uM incubated for 48 hrs by sulforhodamine B assay relative to control; type: functional; settings: A549, 48 h, read-out: GI; summary of the method: as §1
SF-539 = test: Growth inhibition of human SF539 cells at 10 uM incubated for 48 hrs by sulforhodamine B assay relative to control; type: functional; settings: SF-539, 48 h, read-out: GI; summary of the method: as §2
MDA-MB-231 = test: Growth inhibition of human MDA-MB-231 cells at 10 uM incubated for 48 hrs by sulforhodamine B assay relative to control; type: functional; settings: MDA-MB-231, 48 h, read-out: GI; summary of the method: as §1
SK-MEL-2 = test: Growth inhibition of human SK-MEL-2 cells at 10 uM incubated for 48 hrs by sulforhodamine B assay relative to control; type: functional; settings: SK-MEL-2, 48 h, read-out: GI; summary of the method: as §2
HOP-62 = test: Growth inhibition of human HOP62 cells at 10 uM incubated for 48 hrs by sulforhodamine B assay relative to control; type: functional; settings: HOP-62, 48 h, read-out: GI; summary of the method: as §1
SK-MEL-28 = test: Growth inhibition of human SK-MEL-28 cells at 10 uM incubated for 48 hrs by sulforhodamine B assay relative to control; type: functional; settings: SK-MEL-28, 48 h, read-out: GI; summary of the method: as §2
PC-3 = test: Growth inhibition of human PC3 cells at 10 uM incubated for 48 hrs by sulforhodamine B assay relative to control; type: functional; settings: PC-3, 48 h, read-out: GI; summary of the method: as §1
DU-145 = test: Growth inhibition of human DU145 cells at 10 uM incubated for 48 hrs by sulforhodamine B assay relative to control; type: functional; settings: DU-145, 48 h, read-out: GI; summary of the method: as §1
SW-620 = test: Growth inhibition of human SW620 cells at 10 uM incubated for 48 hrs by sulforhodamine B assay relative to control; type: functional; settings: SW-620, 48 h, read-out: GI; summary of the method: as §2
SK-OV-3 = test: Growth inhibition of human SKOV3 cells at 10 uM incubated for 48 hrs by sulforhodamine B assay relative to control; type: functional; settings: SK-OV-3, 48 h, read-out: GI; summary of the method: as §2
NCI/ADR-RES = test: Growth inhibition of human NCI/ADR-RES cells at 10 uM incubated for 48 hrs by sulforhodamine B assay relative to control; type: functional; settings: read-out: GI; summary of the method: as §1
UACC-257 = test: Growth inhibition of human UACC257 cells at 10 uM incubated for 48 hrs by sulforhodamine B assay relative to control; type: functional; settings: UACC-257, 48 h, read-out: GI; summary of the method: as §2
SR = test: Growth inhibition of human SR cells at 10 uM incubated for 48 hrs by sulforhodamine B assay relative to control; type: functional; settings: read-out: GI; summary of the method: as §2
UACC-62 = test: Growth inhibition of human UACC62 cells at 10 uM incubated for 48 hrs by sulforhodamine B assay relative to control; type: functional; settings: UACC-62, 48 h, read-out: GI; summary of the method: as §2
Malme-3M = test: Growth inhibition of human MALME-3M cells at 10 uM incubated for 48 hrs by sulforhodamine B assay relative to control; type: functional; settings: read-out: GI; summary of the method: as §1
SN12C = test: Growth inhibition of human SN12C cells at 10 uM incubated for 48 hrs by sulforhodamine B assay relative to control; type: functional; settings: read-out: GI; summary of the method: as §2
SNB-19 = test: Growth inhibition of human SNB19 cells at 10 uM incubated for 48 hrs by sulforhodamine B assay relative to control; type: functional; settings: SNB-19, 48 h, read-out: GI; summary of the method: as §2
K562 = test: Growth inhibition of human K562 cells at 10 uM incubated for 48 hrs by sulforhodamine B assay relative to control; type: functional; settings: K562, 48 h, read-out: GI; summary of the method: as §1
RPMI-8226 = test: Growth inhibition of human RPMI8226 cells at 10 uM incubated for 48 hrs by sulforhodamine B assay relative to control; type: functional; settings: RPMI-8226, 48 h, read-out: GI; summary of the method: as §1
CAKI-1 = test: Growth inhibition of human Caki1 cells at 10 uM incubated for 48 hrs by sulforhodamine B assay relative to control; type: functional; settings: CAKI-1, 48 h, read-out: GI; summary of the method: as §1

SMILES	inhibition of growth at 10 µM (NCI-H23) [%]	inhibition of growth at 10 µM (OVCAR-8) [%]	inhibition of growth at 10 µM (NCI-H226) [%]	inhibition of growth at 10 µM (OVCAR-3) [%]	inhibition of growth at 10 µM (EKVX) [%]	inhibition of growth at 10 µM (U-251) [%]	inhibition of growth at 10 µM (BT-549) [%]	inhibition of growth at 10 µM (T47D) [%]	inhibition of growth at 10 µM (ACHN) [%]	inhibition of growth at 10 µM (MDA-MB-468) [%]	inhibition of growth at 10 µM (A549) [%]	inhibition of growth at 10 µM (SF-539) [%]	inhibition of growth at 10 µM (MDA-MB-231) [%]	inhibition of growth at 10 µM (SK-MEL-2) [%]	inhibition of growth at 10 µM (HOP-62) [%]	inhibition of growth at 10 µM (SK-MEL-28) [%]	inhibition of growth at 10 µM (PC-3) [%]	inhibition of growth at 10 µM (DU-145) [%]	inhibition of growth at 10 µM (SW-620) [%]	inhibition of growth at 10 µM (SK-OV-3) [%]	other results
CCOC(=O)C1=C(C)NC(SCc2nnc(-c3ccc(Cl)cc3)o2)=NC1c1ccc(Cl)cc1Cl (stereo not given)	34	45.8	21	37.2	22.8	34.7	10.3	52.6	42.3	11.6	46.5	13.6	58.3	40	17.5	< 10	54.9	26.9	33.8	< 10	IC50 (HL-60(TB)): 153 nM; inhibition of growth at 10 µM (NCI/ADR-RES): 45.4%; inhibition of growth at 10 µM (UACC-257): 31.9%; inhibition of growth at 10 µM (SR): 62.1%; inhibition of growth at 10 µM (UACC-62): 48.4%; inhibition of growth at 10 µM (Malme-3M): 27.2%; inhibition of growth at 10 µM (SN12C): 34.6%; inhibition of growth at 10 µM (SNB-19): 27.1%
CCOC(=O)C1=C(C)NC(SCc2nnc(-c3ccc(Cl)cc3)o2)=NC1c1cccc(Cl)c1 (stereo not given)	< 10	33.7	< 10	17.3	< 10	< 10	46.9	69.2	< 10	< 10	29.5	< 10	18.9	39.9	25.1	< 10	39.2	13.5	< 10	29.9	inhibition of growth at 10 µM (K562): 27.5%; IC50 (HL-60(TB)): 56 nM; inhibition of growth at 10 µM (RPMI-8226): 46.4%; inhibition of growth at 10 µM (NCI/ADR-RES): 21.3%; inhibition of growth at 10 µM (UACC-257): 22.2%; inhibition of growth at 10 µM (SR): 16.4%; inhibition of growth at 10 µM (UACC-62): 26.6%; inhibition of growth at 10 µM (Malme-3M): < 10%; inhibition of growth at 10 µM (SN12C): < 10%; inhibition of growth at 10 µM (SNB-19): 10.4%; inhibition of growth at 10 µM (CAKI-1): 35.1%
CCOC(=O)C1=C(C)NC(SCc2nnc(-c3ccc(Cl)cc3)o2)=NC1c1ccc(Cl)cc1 (stereo not given)	21.2	25.2	30.1	29.2	19.9	26.1	24.7	50.1	35.9	51	31	12.3	37.3	< 10	< 10	20.2	51.2	12.8	14.1	17.4	inhibition of growth at 10 µM (K562): 44.2%; IC50 (HL-60(TB)): 103 nM; inhibition of growth at 10 µM (RPMI-8226): 64.2%; inhibition of growth at 10 µM (NCI/ADR-RES): 30.1%; inhibition of growth at 10 µM (UACC-257): 13.1%; inhibition of growth at 10 µM (SR): 57.1%; inhibition of growth at 10 µM (UACC-62): 50.1%; inhibition of growth at 10 µM (Malme-3M): 18.3%; inhibition of growth at 10 µM (SN12C): < 10%; inhibition of growth at 10 µM (SNB-19): 27%; inhibition of growth at 10 µM (CAKI-1): 38.4%
CCOC(=O)C1=C(C)NC(SCc2nnc(-c3ccc(OC)cc3)o2)=NC1c1ccc(F)cc1 (stereo not given)	< 10	< 10	10.4	< 10	< 10	< 10	< 10	33.3	< 10	< 10	12.7	< 10	< 10	< 10	12	< 10	12.5	< 10	< 10	14.2	inhibition of growth at 10 µM (K562): < 10%; inhibition of growth at 10 µM (RPMI-8226): < 10%; inhibition of growth at 10 µM (NCI/ADR-RES): < 10%; inhibition of growth at 10 µM (UACC-257): 11.8%; inhibition of growth at 10 µM (SR): 15.9%; inhibition of growth at 10 µM (UACC-62): < 10%; inhibition of growth at 10 µM (Malme-3M): < 10%; inhibition of growth at 10 µM (SN12C): < 10%; inhibition of growth at 10 µM (SNB-19): 11.4%; inhibition of growth at 10 µM (CAKI-1): 24.9%
